Results from the RNAGym collection of RNA variant scans (doi:10.1002/anie.201605470).

B1: Osa-1-4 twister ribozyme (parent)
chain: CCGCCUAACACUGCCAAUGCCGGUCCCAAGCCCGGAUAAAAGUGGAGGGGGCGG

Variants of: B1
Assay: self-cleavage, relative activity (ratio to wild type); higher = more cleavage; co-transcriptional
Procedure, shortened: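 The 48 positions downstream of the cleavage site in a 54-nucleotide Oryza sativa twister ribozyme template were synthesised at 97 % wild-type base and 1 % of each other base. The template was transcribed in vitro at 37 °C for 2 h, with self-cleavage allowed during transcription. Reads with or without upstream sequence after deep sequencing marked cleavage status, and relative activity is fraction cleaved normalised to wild type.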

| Variant | self-cleavage |
| --- | --- |
| C20A C9G | 0.68 |
| C20A C9U | 0.53 |
| C20A C21A | 0.78 |
| C20A C21G | 0.12 |
| C20A C21U | 0.86 |
| C20A C25A | 0.19 |
| C20A C25G | 0.11 |
| C20A C25U | 0.78 |
| C20A C26A | 0.08 |
| C20A C26G | 0.08 |
| C20A C26U | 0.87 |
| C20A C27A | 0.34 |
| C20A C27G | 0.09 |
| C20A C27U | 0.31 |
| C20A C31A | 0.04 |
| C20A C31G | 0.14 |
| C20A C31U | 0.81 |
| C20A C32A | 0.07 |
| C20A C32G | 0.05 |
| C20A C32U | 0.08 |
| C20A C33A | 0.08 |
| C20A C33G | 0.05 |
| C20A C33U | 0.76 |
| C20A C52A | 0.8 |

| Variant | self-cleavage |
| --- | --- |
| C20A C52G | 0.79 |
| C20A C52U | 0.82 |
| C20A G13A | 0.13 |
| C20A G13C | 0.01 |
| C20A G13U | 0.02 |
| C20A G19A | 0.86 |
| C20A G19C | 0.31 |
| C20A G19U | 0.78 |
| C20A G22A | 0.39 |
| C20A G22C | 0.07 |
| C20A G22U | 0.53 |
| C20A G23A | 0.18 |
| C20A G23C | 0.03 |
| C20A G23U | 0.1 |
| C20A G30A | 0.04 |
| C20A G30C | 0.04 |
| C20A G30U | 0.03 |
| C20A G34A | 0.84 |
| C20A G34C | 0.26 |
| C20A G34U | 0.64 |
| C20A G35A | 0.88 |
| C20A G35C | 0.9 |
| C20A G35U | 0.94 |
| C20A G42A | 0.59 |

| Variant | self-cleavage |
| --- | --- |
| C20A G42C | 0.17 |
| C20A G42U | 0.07 |
| C20A G44A | 0.75 |
| C20A G44C | 0.76 |
| C20A G44U | 0.78 |
| C20A G45A | 0.45 |
| C20A G45C | 0.05 |
| C20A G45U | 0.13 |
| C20A G47A | 0.36 |
| C20A G47C | 0.13 |
| C20A G47U | 0.32 |
| C20A G48A | 0.09 |
| C20A G48C | 0.07 |
| C20A G48U | 0.09 |
| C20A G49A | 0.2 |
| C20A G49C | 0.06 |
| C20A G49U | 0.16 |
| C20A G50A | 0.8 |
| C20A G50C | 0.78 |
| C20A G50U | 0.82 |
| C20A G51A | 0.78 |
| C20A G51C | 0.28 |
| C20A G51U | 0.66 |
| C20A G53A | 0.67 |

| Variant | self-cleavage |
| --- | --- |
| C20A G53C | 0.1 |
| C20A G53U | 0.42 |
| C20A G54A | 0.75 |
| C20A G54C | 0.78 |
| C20A G54U | 0.76 |
| C20A U12A | 0.82 |
| C20A U12C | 0.57 |
| C20A U12G | 0.71 |
| C20A U18A | 0.6 |
| C20A U18C | 0.83 |
| C20A U18G | 0.67 |
| C20A U24A | 0.37 |
| C20A U24C | 0.17 |
| C20A U24G | 0.06 |
| C20A U37A | 0.83 |
| C20A U37C | 0.88 |
| C20A U37G | 0.89 |
| C20A U43A | 0.77 |
| C20A U43C | 0.58 |
| C20A U43G | 0.71 |
| C20G | 0.2 |
| C20G C9A | 0.05 |
| C20G C9G | 0.1 |
| C20G C9U | 0.05 |

| Variant | self-cleavage |
| --- | --- |
| C20G C21A | 0.46 |
| C20G C21G | 0.24 |
| C20G C21U | 0.29 |
| C20G C25A | 0.06 |
| C20G C25G | 0.06 |
| C20G C25U | 0.21 |
| C20G C26A | 0.03 |
| C20G C26G | 0.1 |
| C20G C26U | 0.2 |
| C20G C27A | 0.04 |
| C20G C27G | 0.05 |
| C20G C27U | 0.05 |
| C20G C31A | 0.02 |
| C20G C31G | 0.09 |
| C20G C31U | 0.07 |
| C20G C32A | 0.03 |
| C20G C32G | 0.06 |
| C20G C32U | 0.03 |
| C20G C33A | 0.04 |
| C20G C33G | 0.05 |
| C20G C33U | 0.05 |
| C20G C52A | 0.08 |
| C20G C52G | 0.11 |
| C20G C52U | 0.17 |

| Variant | self-cleavage |
| --- | --- |
| C20G G13A | 0.03 |
| C20G G13C | 0.02 |
| C20G G13U | 0.01 |
| C20G G19A | 0.41 |
| C20G G19C | 0.17 |
| C20G G19U | 0.37 |
| C20G G22A | 0.08 |
| C20G G22C | 0.05 |
| C20G G22U | 0.09 |
| C20G G23A | 0.06 |
| C20G G23C | 0.04 |
| C20G G23U | 0.04 |
| C20G G30A | 0.03 |
| C20G G30C | 0.03 |
| C20G G30U | 0.02 |
| C20G G34A | 0.08 |
| C20G G34C | 0.08 |
| C20G G34U | 0.06 |
| C20G G35A | 0.27 |
| C20G G35C | 0.28 |
| C20G G35U | 0.27 |
| C20G G42A | 0.07 |
| C20G G42C | 0.04 |
| C20G G42U | 0.02 |

| Variant | self-cleavage |
| --- | --- |
| C20G G44A | 0.08 |
| C20G G44C | 0.06 |
| C20G G44U | 0.07 |
| C20G G45A | 0.04 |
| C20G G45C | 0.03 |
| C20G G45U | 0.02 |
| C20G G47A | 0.05 |
| C20G G47C | 0.04 |
| C20G G47U | 0.03 |
| C20G G48A | 0.03 |
| C20G G48C | 0.04 |
| C20G G48U | 0.03 |
| C20G G49A | 0.05 |
| C20G G49C | 0.03 |
| C20G G49U | 0.04 |
| C20G G50A | 0.23 |
| C20G G50C | 0.06 |
| C20G G50U | 0.09 |
| C20G G51A | 0.09 |
| C20G G51C | 0.03 |
| C20G G51U | 0.06 |
| C20G G53A | 0.06 |
| C20G G53C | 0.03 |
